# Data: ChEMBL document CHEMBL1148787, “Novel substituted (pyridin-3-yl)phenyloxazolidinones: antibacterial agents with reduced activity against monoamine oxidase A and increased solubility” (J Med Chem, 2007)
# pIC50, pKi: −log10 of the molar value.
# Legend:
# [1] = Solubility by nephelometric analysis; assay type: physicochemical
# Outline: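 Nephelometry after diluting compounds into the MAO-A assay mixture (100 mM potassium phosphate, pH 7.4).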
# [2] = species: Homo sapiens; assay: Protein binding in human plasma; details: read-out: PPB (converted)
# [3] = system: Staphylococcus aureus; assay: Antibacterial activity against methicillin-susceptible Staphylococcus aureus AP601055; assay type: functional
# Outline: (§1)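 CLSI broth microdilution, 64 to 0.06 µg/mL, 2% DMSO final. Media: S. aureus, Mueller Hinton broth; H. influenzae, MHB plus 0.5% yeast extract, 15 µg/mL hematin, 1.5 µg/mL NAD; S. pneumoniae, MHB plus 0.65% lysed horse blood. 35 °C, aerobic (S. aureus) or 5% CO2.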
# [4] = system: Streptococcus pneumoniae; assay: Antibacterial activity against penicillin-susceptible Streptococcus pneumoniae AP671401; assay type: functional; outline: as §1
# [5] = target: T1, Amine oxidase [flavin-containing] A (Homo sapiens, UniProt P21397); assay: Inhibition of human liver MAOA expressed in yeast
# T1 sequence (P21397 whole entry): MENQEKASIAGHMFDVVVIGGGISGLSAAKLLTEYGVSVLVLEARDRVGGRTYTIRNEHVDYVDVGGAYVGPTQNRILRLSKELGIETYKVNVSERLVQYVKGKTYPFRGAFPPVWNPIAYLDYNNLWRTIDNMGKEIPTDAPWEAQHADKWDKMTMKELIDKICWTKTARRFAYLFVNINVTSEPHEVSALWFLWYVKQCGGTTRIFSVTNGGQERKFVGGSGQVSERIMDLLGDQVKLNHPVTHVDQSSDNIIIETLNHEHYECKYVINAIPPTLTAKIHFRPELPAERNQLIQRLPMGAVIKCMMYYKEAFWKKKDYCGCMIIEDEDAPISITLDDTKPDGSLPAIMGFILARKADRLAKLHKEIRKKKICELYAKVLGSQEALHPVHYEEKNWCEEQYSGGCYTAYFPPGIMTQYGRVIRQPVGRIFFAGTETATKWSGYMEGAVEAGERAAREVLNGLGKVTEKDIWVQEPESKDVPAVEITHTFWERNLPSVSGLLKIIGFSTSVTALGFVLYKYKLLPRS
# [6] = system: Haemophilus influenzae; assay: Antibacterial activity against Haemophilus influenzae ATCC 51907; assay type: functional; outline: as §1
# [7] = system: Streptococcus pneumoniae; assay: Antibacterial activity against linezolid-resistant Streptococcus pneumoniae; assay type: functional
# Outline: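 Broth microdilution per CLSI guidelines. Compounds were dissolved in 100% DMSO and diluted to 2% DMSO (v/v), 64 to 0.06 µg/mL, in 2.2% (w/v) Mueller Hinton broth with 0.65% (v/v) lysed horse blood. Plates were incubated at 35 °C in 5% CO2 and read at 620 nm.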
# [8] = AUC in Wistar rat at 10 mg/kg, iv; assay type: ADME, organism-based; set-up: dose 10 mg/kg, route intravenous; details: plasma
# Outline: (§2)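 Groups of three Wistar Han rats; bolus injection via cannulated jugular vein at 2 or 10 mg/kg. Serial 200 µL whole-blood samples at time intervals; plasma levels by LC-MS/MS; parameters by noncompartmental analysis.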
# [9] = Volume of distribution in Wistar rat at 10 mg/kg, iv; assay type: ADME, organism-based; set-up: dose 10 mg/kg, route intravenous; details: in vivo, read-out: Vdss; outline: as §2
# [10] = Clearance in Wistar rat at 10 mg/kg, iv; assay type: ADME, organism-based; set-up: dose 10 mg/kg, route intravenous; details: in vivo; outline: as §2
# [11] = Half life in Wistar rat at 10 mg/kg, iv; assay type: ADME, organism-based; set-up: dose 10 mg/kg, route intravenous; details: in vivo; outline: as §2
# [12] = target: Cytochrome P450 3A4 (Homo sapiens, UniProt P08684); assay: Inhibition of human recombinant CYP3A4; assay type: ADME
# Cytochrome P450 3A4, sequence (P08684 whole entry): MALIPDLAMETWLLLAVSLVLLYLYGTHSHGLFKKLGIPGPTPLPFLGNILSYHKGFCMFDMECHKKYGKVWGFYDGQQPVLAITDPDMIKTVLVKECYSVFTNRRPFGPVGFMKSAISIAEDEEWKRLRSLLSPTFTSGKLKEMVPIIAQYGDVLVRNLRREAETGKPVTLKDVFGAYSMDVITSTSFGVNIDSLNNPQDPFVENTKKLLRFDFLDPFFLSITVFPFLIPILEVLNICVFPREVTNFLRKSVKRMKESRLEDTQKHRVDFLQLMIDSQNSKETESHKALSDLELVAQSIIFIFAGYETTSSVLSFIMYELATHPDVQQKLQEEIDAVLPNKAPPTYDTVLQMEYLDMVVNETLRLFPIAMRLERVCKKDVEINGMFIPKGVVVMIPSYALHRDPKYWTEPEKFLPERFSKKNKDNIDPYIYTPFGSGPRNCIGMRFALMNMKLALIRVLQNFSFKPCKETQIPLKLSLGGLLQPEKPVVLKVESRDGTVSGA
# [13] = target: Cytochrome P450 2C19 (Homo sapiens, UniProt P33261); assay: Inhibition of human recombinant CYP2C19; assay type: ADME
# Cytochrome P450 2C19, sequence (P33261 whole entry): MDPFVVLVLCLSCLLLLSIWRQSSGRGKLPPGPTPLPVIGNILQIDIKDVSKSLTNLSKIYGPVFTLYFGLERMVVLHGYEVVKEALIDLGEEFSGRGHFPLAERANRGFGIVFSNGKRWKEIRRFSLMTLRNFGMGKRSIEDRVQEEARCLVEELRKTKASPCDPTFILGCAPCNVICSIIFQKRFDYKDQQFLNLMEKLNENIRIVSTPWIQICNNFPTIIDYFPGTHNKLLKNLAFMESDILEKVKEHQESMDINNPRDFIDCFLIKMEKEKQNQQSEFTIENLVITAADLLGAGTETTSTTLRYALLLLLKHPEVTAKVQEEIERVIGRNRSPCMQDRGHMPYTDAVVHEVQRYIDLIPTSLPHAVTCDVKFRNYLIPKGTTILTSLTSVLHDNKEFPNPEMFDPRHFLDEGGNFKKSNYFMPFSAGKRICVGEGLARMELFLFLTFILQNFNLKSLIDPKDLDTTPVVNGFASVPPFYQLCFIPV
# Outline: (§3)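 Recombinant human P450s, compound at 0.2-20 µM; fluorogenic substrates: 3-cyano-7-ethoxycoumarin (1A2), 7-methoxy-4-trifluoromethylcoumarin (2C9, 2C19), 7-methoxy-4-(aminomethyl)coumarin (2D6). Fluorescence detection; IC50 determined.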
# [14] = target: Cytochrome P450 2C9 (Homo sapiens, UniProt P11712); assay: Inhibition of human recombinant CYP2C9; assay type: ADME; outline: as §3
# Cytochrome P450 2C9, sequence (P11712 whole entry): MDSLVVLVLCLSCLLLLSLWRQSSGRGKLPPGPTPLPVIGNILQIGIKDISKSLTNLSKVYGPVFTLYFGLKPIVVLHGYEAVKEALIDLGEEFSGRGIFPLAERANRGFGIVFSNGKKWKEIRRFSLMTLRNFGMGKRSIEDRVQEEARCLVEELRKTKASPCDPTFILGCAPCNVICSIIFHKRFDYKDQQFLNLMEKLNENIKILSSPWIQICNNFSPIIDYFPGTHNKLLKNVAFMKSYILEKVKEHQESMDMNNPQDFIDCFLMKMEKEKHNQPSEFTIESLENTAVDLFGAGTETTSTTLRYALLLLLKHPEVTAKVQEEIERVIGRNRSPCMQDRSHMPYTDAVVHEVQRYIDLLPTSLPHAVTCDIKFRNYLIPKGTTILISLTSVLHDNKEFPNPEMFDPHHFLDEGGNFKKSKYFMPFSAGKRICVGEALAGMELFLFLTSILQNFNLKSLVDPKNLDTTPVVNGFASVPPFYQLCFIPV
# [15] = target: Cytochrome P450 2D6 (Homo sapiens, UniProt P10635); assay: Inhibition of human recombinant CYP2D6; assay type: ADME; outline: as §3
# Cytochrome P450 2D6, sequence (P10635 whole entry): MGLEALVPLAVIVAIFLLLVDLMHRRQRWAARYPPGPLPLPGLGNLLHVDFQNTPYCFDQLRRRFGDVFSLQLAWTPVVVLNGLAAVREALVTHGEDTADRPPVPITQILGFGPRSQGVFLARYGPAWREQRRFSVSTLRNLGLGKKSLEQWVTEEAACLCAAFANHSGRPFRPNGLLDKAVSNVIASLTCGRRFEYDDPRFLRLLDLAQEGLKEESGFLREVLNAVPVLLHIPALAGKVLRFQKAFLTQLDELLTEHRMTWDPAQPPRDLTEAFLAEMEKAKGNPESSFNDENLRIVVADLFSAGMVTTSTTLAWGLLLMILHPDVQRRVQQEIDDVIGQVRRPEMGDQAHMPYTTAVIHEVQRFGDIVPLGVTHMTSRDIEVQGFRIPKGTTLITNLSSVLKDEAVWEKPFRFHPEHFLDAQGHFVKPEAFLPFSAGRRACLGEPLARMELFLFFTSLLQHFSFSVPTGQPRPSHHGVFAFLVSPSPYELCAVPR
# [16] = target: T2, Cytochrome P450 1A2 (Homo sapiens, UniProt P05177); assay: Inhibition of human recombinant CYP1A2; assay type: ADME; outline: as §3
# T2 sequence (P05177 whole entry): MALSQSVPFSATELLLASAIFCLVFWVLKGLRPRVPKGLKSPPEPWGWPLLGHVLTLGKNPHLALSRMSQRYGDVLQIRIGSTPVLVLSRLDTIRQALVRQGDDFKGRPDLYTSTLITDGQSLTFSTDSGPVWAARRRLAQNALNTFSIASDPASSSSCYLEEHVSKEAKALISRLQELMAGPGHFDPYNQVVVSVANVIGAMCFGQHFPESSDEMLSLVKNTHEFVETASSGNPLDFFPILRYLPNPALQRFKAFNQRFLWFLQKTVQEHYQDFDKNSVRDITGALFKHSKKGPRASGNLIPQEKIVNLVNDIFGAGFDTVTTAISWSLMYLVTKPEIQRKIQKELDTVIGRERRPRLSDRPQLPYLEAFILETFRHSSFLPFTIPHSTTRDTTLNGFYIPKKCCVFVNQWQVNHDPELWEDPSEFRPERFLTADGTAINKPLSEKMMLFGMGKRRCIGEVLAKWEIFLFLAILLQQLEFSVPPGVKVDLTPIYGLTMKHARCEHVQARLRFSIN
Compound,solubility kinetic [1],fraction unbound [2],MIC [3],MIC [4],pKi [5],MIC [6],MIC [7],AUC [8],Vd [9],clearance [10],half-life [11],pIC50 [12],pIC50 [13],pIC50 [14],pIC50 [15],pIC50 [16]
CN1CCN(CCCC(=O)c2ccc(-c3ccc(N4C[C@H](Cn5ccnn5)OC4=O)cc3F)cn2)CC1,> 400 µM,0.5,1 µg/mL,< 0.06 µg/mL,4.98,8 µg/mL,0.5 µg/mL,–,–,–,–,–,–,–,–,–
O=C(CCCN1CCOCC1)c1ccc(-c2ccc(N3C[C@H](Cn4ccnn4)OC3=O)cc2F)cn1,100 µM,0.35,0.5 µg/mL,0.13 µg/mL,–,4 µg/mL,0.5 µg/mL,–,–,–,–,–,–,–,–,–
O=C(CC1CCNCC1)c1ccc(-c2ccc(N3C[C@H](Cn4ccnn4)OC3=O)cc2F)cn1,> 400 µM,–,1 µg/mL,0.13 µg/mL,4.55,8 µg/mL,0.5 µg/mL,800 ng·h/mL,15 L/kg,196 mL/min/kg,144 min,–,–,–,–,–
Cc1cn(CC(=O)c2ccc(-c3ccc(N4C[C@H](Cn5ccnn5)OC4=O)cc3F)cn2)cn1,12.5 µM,0.31,0.5 µg/mL,< 0.06 µg/mL,< 5.25,2 µg/mL,0.5 µg/mL,–,–,> 100 mL/min/kg,–,< 4.70,< 4.70,< 4.70,< 4.70,< 4.70
O=C(c1ccc(-c2ccc(N3C[C@H](Cn4ccnn4)OC3=O)cc2F)cn1)C1CCNCC1,100 µM,–,0.5 µg/mL,0.13 µg/mL,< 4.36,4 µg/mL,0.5 µg/mL,4000 ng·h/mL,3.8 L/kg,38 mL/min/kg,144 min,–,–,–,–,–
CN1CCN(CCCC(O)c2ccc(-c3ccc(N4C[C@H](Cn5ccnn5)OC4=O)cc3F)cn2)CC1 (some centres not stated),> 400 µM,–,2 µg/mL,0.25 µg/mL,4.39,8 µg/mL,1 µg/mL,–,–,–,–,–,–,–,–,–
O=C1O[C@@H](Cn2ccnn2)CN1c1ccc(-c2ccc(C(O)CN3CCOCC3)nc2)c(F)c1 (some centres not stated),> 400 µM,0.67,1 µg/mL,0.25 µg/mL,–,4 µg/mL,2 µg/mL,–,–,–,–,–,–,–,–,–
CC(C)C(O)c1ccc(-c2ccc(N3C[C@H](Cn4ccnn4)OC3=O)cc2F)cn1 (some centres not stated),> 400 µM,–,0.5 µg/mL,0.25 µg/mL,4.95,16 µg/mL,2 µg/mL,–,–,–,–,–,–,–,–,–
O=C1O[C@@H](Cn2ccnn2)CN1c1ccc(-c2cccnc2)c(F)c1,12.5 µM,–,0.25 µg/mL,< 0.06 µg/mL,> 6.52,2 µg/mL,1 µg/mL,–,–,–,–,5.17,< 4.70,< 4.70,5.18,< 4.70
O=C1O[C@@H](Cn2ccnn2)CN1c1ccc(-c2ccc(CO)nc2)c(F)c1,100 µM,–,0.25 µg/mL,0.13 µg/mL,–,1 µg/mL,1 µg/mL,–,–,–,–,< 4.70,< 4.70,< 4.70,< 4.70,< 4.70
C[C@@H](O)c1ccc(-c2ccc(N3C[C@H](Cn4ccnn4)OC3=O)cc2F)cn1,> 400 µM,–,0.25 µg/mL,< 0.06 µg/mL,5.37,2 µg/mL,1 µg/mL,–,–,–,–,–,–,–,–,–
O=C1O[C@@H](Cn2ccnn2)CN1c1ccc(-c2ccc(C(O)C3CNC3)nc2)c(F)c1 (some centres not stated),> 400 µM,–,64 µg/mL,16 µg/mL,4.24,64 µg/mL,> 64 µg/mL,–,–,–,–,–,–,–,–,–
